The entries come from a sample that favours hits as a whole.
Insulin prom act: TRM-6 insulin promoter activation. TRM-6 cells (human fetal islet line), insulin promoter eGFP reporter, imaging; plate-scaled: unstimulated 0, stimulated control 100. activation, % at 2 µM. 130,000 compounds, 0.81% hits;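 active = activation at 2 µM above a set limit, confirmed on inspection of the cell images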;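 note: share of cells whose green reporter signal exceeds an intensity cutoff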
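test system = TRM-6 insulin promoter–eGFP reporter cells | benchmarks = stimulated versus unstimulated wells as plate controls | read-out basis = percent cells above green-intensity threshold, converted to percent activation versus plate controls | detection = fixed-cell fluorescence microscopy, eGFP plus Hoechst | incubation = tamoxifen pre-incubation 15 h overnight, then compound exposure 48 h at 37 °C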
Numbers stand for hits.

Cc1c(OCc2ccc([N+](=O)[O-])cc2)ccc2c3c(c(=O)oc12)CCC3 was read as Insulin prom act inactive.
`O=[N+]([O-])c1cc(S(=O)(=O)N2CCCC2)ccc1SCCO` gave Insulin prom act inactive.
Screening Cc1cc2cc3c(cc2nc1SCC(=O)Nc1ccccc1)CCC3 returned Insulin prom act inactive.
Screening Cn1cc(/C=C2/SC(=O)N(CC(=O)Nc3ccc4c(c3)OCO4)C2=O)c2ccccc21 returned Insulin prom act inactive.
Screening CCNC(=O)CC1C(=O)N(c2ccccc2)C(=O)N1CCc1ccc(OC)c(OC)c1 (stereo not drawn) returned Insulin prom act inactive.
Screening Cn1ccnc1SCC(=O)Nc1cccc(S(=O)(=O)N2CCCCCC2)c1 returned Insulin prom act inactive.
Screening O=C(Nc1ncc2c(n1)CC(c1ccco1)CC2=O)c1ccccc1 (stereo not drawn) returned Insulin prom act inactive.
`CCOC(=O)c1c(C)[nH]c(C)c1C(=O)Cn1nnc(-c2ccccc2C)n1` gave Insulin prom act inactive.
CC(=O)c1cnc2cc(-c3cccc(Br)c3)nn2c1C was read as Insulin prom act inactive.
`O=C(Cn1nc(C(F)(F)F)c2c1CCC2)NC1CCCCC1` gave Insulin prom act inactive.
Cn1nnnc1SCC(=O)c1cccs1 was read as Insulin prom act inactive.
Screening COCCNC(=O)CN(C(=O)Cn1nnc2ccccc21)c1ccc(F)c(Cl)c1 returned Insulin prom act inactive.
Screening CCC(C)NC(=O)c1n[nH]c(=O)c2ccccc12 (stereo not drawn) returned Insulin prom act inactive.
Screening CCCS(=O)(=O)N1CCN=C1SCc1cccc2ccccc12 returned Insulin prom act inactive.
COc1ccc(C(=O)c2sc3nc(-c4ccccc4)ccc3c2N)cc1 was read as Insulin prom act 207.
Screening O=C(Nc1cc(SCC(O)CO)cc([N+](=O)[O-])c1)c1ccc(-n2cnnn2)cc1 (stereo not drawn) returned Insulin prom act inactive.
For COc1ccc(C(=O)NCC(=O)OCC(=O)N2N=C(c3ccc(Cl)cc3)CC2c2ccco2)cc1OC (stereo not drawn) the results were Insulin prom act inactive.
For Cc1cc(C(F)(F)F)nc(CCNCc2c(C(=O)N3CCCC3)nc3ccccn23)n1 the results were Insulin prom act inactive.
For CCOC(=O)c1sc2nc(-c3cccnc3)ccc2c1N the results were Insulin prom act inactive.
For Cc1cccc(-c2nnc(NC(=O)c3cccs3)s2)c1 the results were Insulin prom act inactive.
For O=C(CN(Cc1cccs1)C(=O)CNS(=O)(=O)c1ccc(F)cc1)NCc1ccco1 the results were Insulin prom act 171.4.
For O=[N+]([O-])c1ccc(Cc2nnc(-c3ccccc3Cl)o2)cc1 the results were Insulin prom act 343.8.
`COc1ccc(CNC(=O)c2ccccc2SC)cc1` gave Insulin prom act inactive.
C=C1C(O)C[C@H]2C(=C)CCC3[C@H](OC(=O)[C@]3(O)CO)[C@@H]12 (stereo partly drawn) was read as Insulin prom act 275.
Screening COc1ccccc1/C=C1\S/C(=N/NC(=O)c2cccc(Br)c2)NC1=O returned Insulin prom act inactive.
Screening COc1ccc(-c2noc(CCC(=O)N3CCC(C)CC3)n2)cc1 returned Insulin prom act inactive.
Cc1ccccc1OCCCC(=O)Nc1ccc2c(c1)OCO2 was read as Insulin prom act inactive.
Screening Cc1c(NC(=O)C(C)OC(=O)CC2Sc3ccccc3NC2=O)c(=O)n(-c2ccccc2)n1C (stereo not drawn) returned Insulin prom act inactive.
Screening CN1CCN(C(c2ccccc2)c2nnnn2Cc2ccccc2)CC1 (stereo not drawn) returned Insulin prom act inactive.
`Cc1[nH]c(=O)[nH]c(=O)c1S(=O)(=O)N1CCCC1` gave Insulin prom act inactive.
Cc1ccc(N2C(=O)N(Cc3ccccc3C)c3ccccc3S2(=O)=O)cc1 was read as Insulin prom act inactive.
For CN(C(=S)NC(=O)c1ccccc1Br)C1CCCCC1 the results were Insulin prom act 222.6.
Screening OCCN1CCN(CCCc2c3c(cc4c2CCC4)CCC3)CC1 returned Insulin prom act inactive.
For COc1cccc(OC)c1OCCOc1ccccc1OC(C)C the results were Insulin prom act inactive.
For CCn1ncc(Br)c1C(=O)Nc1ccc(F)c([N+](=O)[O-])c1 the results were Insulin prom act inactive.
Screening CCOC(=O)CSC1=NC(=O)CS1 returned Insulin prom act inactive.
`COc1cc2c(cc1OC)CN(c1nc(-c3cccnc3)nc3ccccc13)CC2` gave Insulin prom act inactive.
For COc1ccccc1NS(=O)(=O)c1cc([N+](=O)[O-])ccc1N/N=C/c1c[nH]c2ccccc12 the results were Insulin prom act 264.
CCCCNC(=S)N1CCn2cccc2C1c1ccccc1 (stereo not drawn) was read as Insulin prom act inactive.
Screening CN(C)CCCn1c(NCc2ccc3c(c2)OCO3)nc2ccccc21 returned Insulin prom act inactive.
COc1ccc(C2C(C(=O)N3CCN(C)CC3)c3cc(OC)c(OC)cc3C(=O)N2C)cc1 (stereo not drawn) was read as Insulin prom act inactive.
CCOC(=O)/C(C#N)=C1/C=CN(C)C=N1 was read as Insulin prom act inactive.
Screening Cc1ccc(NC(=O)Cc2ncc(C(F)(F)F)cc2Cl)cc1Cl returned Insulin prom act inactive.
Screening CC1CCN(C(=O)Cn2c(SCC(=O)Nc3nccs3)nc3ccccc32)CC1 returned Insulin prom act 154.
`CCN(CC)S(=O)(=O)c1cccc(NC(=O)COC(=O)CCC(=O)c2ccc(F)cc2)c1` gave Insulin prom act inactive.
COc1ccccc1NC(=O)Cc1noc(CSc2nnc(C)n2C)n1 was read as Insulin prom act inactive.
For CC(C)OC(=O)CCNc1n[nH]c(=O)[nH]c1=O the results were Insulin prom act 542.9.
`Brc1ccc(-c2nnc(-c3cccnc3)c3conc23)cc1` gave Insulin prom act inactive.
CCn1c(SCC(=O)Nc2ccccc2)nnc1-c1ccc(S(=O)(=O)N2CCOCC2)cc1 was read as Insulin prom act inactive.
Screening c1ccc(-c2nn3nnnc3c3ccccc23)cc1 returned Insulin prom act inactive.
For COc1ccc(C/C(N)=N/OC(C)=O)cc1OC the results were Insulin prom act inactive.
`CCC(C)N(C)Cc1cccc(C2(O)CCN(S(=O)(=O)c3ccc(F)c(C)c3)CC2)c1` (stereo not drawn) gave Insulin prom act inactive.
Screening c1ccc(-c2nc(-n3nc4ccccc4n3)nc3ccccc23)cc1 returned Insulin prom act 145.5.
For Cc1ccc(NC(=O)CSCC(=O)Nc2ncc3c(n2)CC(c2ccco2)CC3=O)cc1 (stereo not drawn) the results were Insulin prom act inactive.
`CCOc1ccc(CNC(=S)N/N=C\c2ccc([N+](=O)[O-])cc2)cc1` gave Insulin prom act inactive.
Screening Cc1ccc(S(=O)(=O)Nc2cccc3c2CCCC3)cc1 returned Insulin prom act inactive.
Screening COc1cccc(NC(=O)N(CCCN2CCOCC2)C(C)c2cc3ccccc3o2)c1 (stereo not drawn) returned Insulin prom act inactive.
Screening O=S(=O)(Nc1ncnc2sc3c(c12)CCC3)c1ccc(Cl)s1 returned Insulin prom act inactive.
For NC(=O)C(c1ccc(Cl)cc1Cl)c1ncc(C(F)(F)F)cc1Cl (stereo not drawn) the results were Insulin prom act inactive.
For S=c1[nH]nc(COc2ccc3ccccc3c2)o1 the results were Insulin prom act inactive.
Screening Cc1c(Cl)ccc2c1NC(=O)[C@]21N[C@@H](Cc2ccccc2)[C@H]2C(=O)N(c3ccc(F)cc3)C(=O)[C@H]21 returned Insulin prom act inactive.
CCc1nnc(NS(=O)(=O)c2ccc(NC(=O)/C=C/c3ccc(F)cc3)cc2)s1 was read as Insulin prom act 275.

Compound activity from PubChem BioAssay.
